From ChEMBL document CHEMBL1800034, “A synthetic 7,8-dihydroxyflavone derivative promotes neurogenesis and exhibits potent antidepressant effect” (J Med Chem, 2010)
The source made the active and inactive calls. No cut-off for these calls is given here.

Legend:
[1] = tested on: Mus musculus; assay: Antidepressant activity in TrkB F616A knock in mouse assessed as reduction of immobility time at 5 mg/kg, po administered for 21 days by forced swim test assay in presence of TrkB F616A inhibitor 1NMPP1; type: functional, organism-based; design: dose 5 mg/kg
[2] = tested on: Mus musculus; assay: Toxicity in C57BL/6J mouse assessed as pathological changes in brain cortex at 5 mg/kg, po for 3 weeks; type: organism-based; design: dose 5 mg/kg, route oral; settings: in vivo, 504 h
How it was run: (§1)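 Mice were dosed orally at 5 mg/kg for 3 weeks, with saline-treated controls. Major organs were examined for pathological changes, and a complete blood count was done.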

[3] = target: BDNF/NT-3 growth factors receptor (Rattus norvegicus) (UniProt Q63604); assay: Agonist activity at TrkB in E16 rat embryonic cortical neurons assessed as inhibition of glutamate-induced caspase 3 activation at 50 to 500 nM after 30 mins followed by 16 hrs of 50 uM glutamate-challenge by ELISA; type: functional
Sequence of BDNF/NT-3 growth factors receptor (Rattus norvegicus) (Q63604 whole entry): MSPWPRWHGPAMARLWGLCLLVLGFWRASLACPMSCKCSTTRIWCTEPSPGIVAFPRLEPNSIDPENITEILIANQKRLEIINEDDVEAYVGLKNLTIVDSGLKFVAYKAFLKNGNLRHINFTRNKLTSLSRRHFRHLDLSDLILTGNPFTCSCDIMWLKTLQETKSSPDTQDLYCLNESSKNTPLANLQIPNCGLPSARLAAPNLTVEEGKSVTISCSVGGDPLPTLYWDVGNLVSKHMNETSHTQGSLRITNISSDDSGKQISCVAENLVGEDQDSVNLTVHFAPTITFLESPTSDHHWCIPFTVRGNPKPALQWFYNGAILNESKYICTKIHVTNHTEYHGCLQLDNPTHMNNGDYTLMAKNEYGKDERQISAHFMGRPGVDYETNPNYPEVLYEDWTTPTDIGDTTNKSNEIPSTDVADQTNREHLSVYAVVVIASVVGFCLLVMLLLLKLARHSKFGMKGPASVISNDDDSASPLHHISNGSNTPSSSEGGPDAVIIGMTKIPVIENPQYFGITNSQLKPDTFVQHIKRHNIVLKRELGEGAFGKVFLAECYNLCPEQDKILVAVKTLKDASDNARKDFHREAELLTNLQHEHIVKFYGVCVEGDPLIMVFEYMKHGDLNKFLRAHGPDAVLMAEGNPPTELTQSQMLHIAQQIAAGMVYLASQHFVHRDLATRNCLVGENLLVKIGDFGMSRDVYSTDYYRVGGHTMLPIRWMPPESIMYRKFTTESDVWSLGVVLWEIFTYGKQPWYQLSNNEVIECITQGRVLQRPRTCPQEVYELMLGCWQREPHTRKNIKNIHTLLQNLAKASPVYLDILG
How it was run: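 Cortical neurons from E16 rat embryos were pretreated with the indicated compound concentrations for 30 min. They were then challenged with 50 µM glutamate for 16 h. Active caspase-3 in the lysates was measured by ELISA.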

[4] = tested on: Mus musculus; assay: Agonist activity at TrkB in C57BL/6J mouse brain assessed as TrkB 706 phosphorylation at 1 mg/kg, po after 4 hrs by immunoblotting; type: functional, organism-based; design: dose 1 mg/kg
How it was run: (§2)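 C57BL/6J mice got a single oral dose of 1 mg/kg. Brains were collected at several time points, about 1 to 16 h after dosing. Lysates were immunoblotted for TrkB phosphorylation and for downstream Akt and MAPK phosphorylation.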

[5] = tested on: Mus musculus; assay: Agonist activity at TrkB in C57BL/6J mouse brain assessed as TrkB 706 phosphorylation at 1 mg/kg, po at 1 hr by immunoblotting; type: functional, organism-based; design: dose 1 mg/kg; how it was run: as §2
[6] = target: BDNF/NT-3 growth factors receptor (Rattus norvegicus) (UniProt Q63604); assay: Agonist activity at TrkB in E17 rat primary rat cortical neurons assessed as AKT phosphorylation at Ser 473 after 15 mins by titration assay; type: functional
How it was run: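 Primary cortical neurons were incubated with graded concentrations, starting at 10 nM, for 15 min. Phospho-Akt Ser473 was measured by sandwich ELISA on 20 µg of lysate. Data come from 2 replicated experiment sets, given as mean ± SEM. Comparisons used one-way ANOVA against control and Student's t-test between compounds.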

[7] = tested on: Mus musculus; assay: Toxicity in C57BL/6J mouse assessed as pathological changes in hippocampus at 5 mg/kg, po for 3 weeks; type: organism-based; design: dose 5 mg/kg, route oral; settings: in vivo, 504 h; how it was run: as §1
[8] = tested on: Mus musculus; assay: Toxicity in C57BL/6J mouse assessed as pathological changes in spleen at 5 mg/kg, po for 3 weeks; type: organism-based; design: dose 5 mg/kg, route oral; settings: in vivo, 504 h; how it was run: as §1
[9] = tested on: Mus musculus; assay: Toxicity in C57BL/6J mouse assessed as pathological changes in intestine at 5 mg/kg, po for 3 weeks; type: organism-based; design: dose 5 mg/kg, route oral; settings: in vivo, 504 h; how it was run: as §1
[10] = target: BDNF/NT-3 growth factors receptor (Rattus norvegicus) (UniProt Q63604); assay: Agonist activity at TrkB in E17 rat primary cortical neurons assessed as AKT phosphorylation at S473 at 500 nM by ELISA; settings: Cerebral cortex neuron
[11] = target: BDNF/NT-3 growth factors receptor (Rattus norvegicus) (UniProt Q63604); assay: Agonist activity at TrkB in E17 rat primary cortical neurons assessed as MAPK phosphorylation at 500 nM by ELISA; settings: Cerebral cortex neuron

## CN(C)c1ccc(-c2cc(=O)c3ccc(O)c(O)c3o2)cc1
[1]
  Activity: inactive
[2]
  Activity: Non-toxic
[3]
  Activity: Active
[4]
  Activity: Active
[5]
  Activity: Active
[6]
  Activity: Dose-dependent effect
[7]
  Activity: Non-toxic
[8]
  Activity: Non-toxic
[9]
  Activity: Non-toxic
[10]
  Activity: Active
[11]
  Activity: Active
